In brackets after ≈: the same amount, converted by molar mass.
System: Human immunodeficiency virus 1
Assay: Antiviral activity against R5 tropic Human immunodeficiency virus 1 subtype B-ADA5 infected in human TZM-bl cells assessed as inhibition of virus-induced cytopathic effect after 2 days by luciferase assay
Type: functional, organism-based
Conditions: Human immunodeficiency virus 1, subtype B-ADA5, TZM-bl, 48 h
Procedure, shortened: (§1)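 TZM-bl cells were seeded at 1 × 10^4 per well and incubated overnight at 37 °C in 5% CO2. Medium was then replaced with HIV-1 stock for 2 h at 37 °C, and compound concentrations giving >50% viability were added. After two days, luciferase activity was read as RLU. EC50 is the mean of two independent assays, each in duplicate. Nevirapine served as positive control.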

Compound	EC50
Cc1cc(N2C(=O)CSC2c2c(Cl)cccc2Cl)no1 (stereo not drawn)	0.65 µg/mL (≈ 1.97 µM)
CC(C)(C)c1cc(N2C(=O)CSC2c2c(Cl)cccc2Cl)no1 (stereo not drawn)	2.4 µg/mL (≈ 6.46 µM)
CC(C)(C)c1cc(N2C(=O)CSC2c2c(F)cccc2F)no1 (stereo not drawn)	2.58 µg/mL (≈ 7.62 µM)
Cc1cc(N2C(=O)CSC2c2c(Cl)cncc2Cl)nc(C)c1Br (stereo not drawn)	4.8 µg/mL (≈ 11.1 µM)
Cc1nc(N2C(=O)CSC2c2c(Cl)cncc2Cl)ccc1Br (stereo not drawn)	2.17 µg/mL (≈ 5.18 µM)
Cc1cccc(N2C(=O)CSC2c2c(Br)cncc2Br)n1 (stereo not drawn)	4.11 µg/mL (≈ 9.58 µM)
CC(C)(C)c1cc(N2C(=O)CSC2c2c(F)cccc2Cl)no1 (stereo not drawn)	3.07 µg/mL (≈ 8.65 µM)
Cc1cc(C)nc(N2C(=O)CSC2c2c(Cl)cncc2Cl)c1 (stereo not drawn)	0.31 µg/mL (≈ 0.875 µM)

System: not listed separately
Assay: Cytotoxicity in human TZM-bl cells assessed as cell viability after 48 hrs by MTT assay
Type: cell-based
Conditions: not given
Procedure, shortened: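 TZM-bl (JC53BL-13) cells were seeded at 1 × 10^4 per well and incubated overnight at 37 °C in 5% CO2. Medium was replaced with a twofold dilution series of compound for 48 h, and viability was read by MTT absorbance. CC50 (50% cytotoxic concentration) is the mean of three independent assays, each in quadruplicate.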

Compound	CC50 at 48 h
Cc1cc(N2C(=O)CSC2c2c(Cl)cccc2Cl)no1 (stereo not drawn)	40.5 µg/mL (≈ 123 µM)
CC(C)(C)c1cc(N2C(=O)CSC2c2c(Cl)cccc2Cl)no1 (stereo not drawn)	48.5 µg/mL (≈ 131 µM)
CC(C)(C)c1cc(N2C(=O)CSC2c2c(F)cccc2F)no1 (stereo not drawn)	45.9 µg/mL (≈ 136 µM)
Cc1cc(N2C(=O)CSC2c2c(Cl)cncc2Cl)nc(C)c1Br (stereo not drawn)	15.6 µg/mL (≈ 36 µM)
Cc1nc(N2C(=O)CSC2c2c(Cl)cncc2Cl)ccc1Br (stereo not drawn)	66.7 µg/mL (≈ 159 µM)
Cc1cccc(N2C(=O)CSC2c2c(Br)cncc2Br)n1 (stereo not drawn)	26.7 µg/mL (≈ 62.2 µM)
CC(C)(C)c1cc(N2C(=O)CSC2c2c(F)cccc2Cl)no1 (stereo not drawn)	40.7 µg/mL (≈ 115 µM)
Cc1cc(C)nc(N2C(=O)CSC2c2c(Cl)cncc2Cl)c1 (stereo not drawn)	37.3 µg/mL (≈ 105 µM)

System: not listed separately
Assay: Selectivity index, ratio of CC50 for human TZM-bl cells to EC50 for X4 tropic Human immunodeficiency virus 1 subtype B-3B
Type: cell-based
Conditions: read-out: Ratio CC50/EC50
Procedure, shortened: (§2)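 Selectivity index is CC50/EC50. […] EC50 came from the 2-day luciferase (RLU) readout in HIV-1-infected TZM-bl cells (mean of two assays).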

Compound	selectivity ratio
Cc1cc(N2C(=O)CSC2c2c(Cl)cccc2Cl)no1 (stereo not drawn)	116
CC(C)(C)c1cc(N2C(=O)CSC2c2c(Cl)cccc2Cl)no1 (stereo not drawn)	32.6
CC(C)(C)c1cc(N2C(=O)CSC2c2c(F)cccc2F)no1 (stereo not drawn)	15.5
Cc1cc(N2C(=O)CSC2c2c(Cl)cncc2Cl)nc(C)c1Br (stereo not drawn)	10.4
Cc1nc(N2C(=O)CSC2c2c(Cl)cncc2Cl)ccc1Br (stereo not drawn)	10.8
Cc1cccc(N2C(=O)CSC2c2c(Br)cncc2Br)n1 (stereo not drawn)	12
CC(C)(C)c1cc(N2C(=O)CSC2c2c(F)cccc2Cl)no1 (stereo not drawn)	20.8
Cc1cc(C)nc(N2C(=O)CSC2c2c(Cl)cncc2Cl)c1 (stereo not drawn)	46.6

System: not listed separately
Assay: Selectivity index, ratio of CC50 for human TZM-bl cells to EC50 for R5 tropic Human immunodeficiency virus 1 subtype B-ADA5
Type: toxicity, cell-based
Conditions: read-out: Ratio CC50/EC50
Procedure, shortened: as §2

Compound	selectivity ratio
Cc1cc(N2C(=O)CSC2c2c(Cl)cccc2Cl)no1 (stereo not drawn)	62.3
CC(C)(C)c1cc(N2C(=O)CSC2c2c(Cl)cccc2Cl)no1 (stereo not drawn)	20
CC(C)(C)c1cc(N2C(=O)CSC2c2c(F)cccc2F)no1 (stereo not drawn)	18
Cc1cc(N2C(=O)CSC2c2c(Cl)cncc2Cl)nc(C)c1Br (stereo not drawn)	3.2
Cc1nc(N2C(=O)CSC2c2c(Cl)cncc2Cl)ccc1Br (stereo not drawn)	30.7
Cc1cccc(N2C(=O)CSC2c2c(Br)cncc2Br)n1 (stereo not drawn)	6.5
CC(C)(C)c1cc(N2C(=O)CSC2c2c(F)cccc2Cl)no1 (stereo not drawn)	13.2
Cc1cc(C)nc(N2C(=O)CSC2c2c(Cl)cncc2Cl)c1 (stereo not drawn)	120

System: Human immunodeficiency virus 1
Assay: Antiviral activity against X4 tropic Human immunodeficiency virus 1 subtype D-UG070 infected in human TZM-bl cells assessed as inhibition of virus-induced cytopathic effect after 2 days by luciferase assay
Type: functional, organism-based
Conditions: Human immunodeficiency virus 1, subtype D-UG070, TZM-bl, 48 h
Procedure, shortened: as §1

Compound	EC50
Cc1cc(N2C(=O)CSC2c2c(Cl)cccc2Cl)no1 (stereo not drawn)	0.5 µg/mL (≈ 1.52 µM)
CC(C)(C)c1cc(N2C(=O)CSC2c2c(Cl)cccc2Cl)no1 (stereo not drawn)	1.76 µg/mL (≈ 4.74 µM)
Cc1nc(N2C(=O)CSC2c2c(Cl)cncc2Cl)ccc1Br (stereo not drawn)	8.45 µg/mL (≈ 20.2 µM)
Cc1cccc(N2C(=O)CSC2c2c(Br)cncc2Br)n1 (stereo not drawn)	5.55 µg/mL (≈ 12.9 µM)
CC(C)(C)c1cc(N2C(=O)CSC2c2c(F)cccc2Cl)no1 (stereo not drawn)	1.6 µg/mL (≈ 4.51 µM)
Cc1cc(C)nc(N2C(=O)CSC2c2c(Cl)cncc2Cl)c1 (stereo not drawn)	1.55 µg/mL (≈ 4.38 µM)

System: Human immunodeficiency virus 1
Assay: Antiviral activity against R5 tropic Human immunodeficiency virus 1 subtype C-VB59 infected in human TZM-bl cells assessed as inhibition of virus-induced cytopathic effect after 2 days by luciferase assay
Type: functional, organism-based
Conditions: Human immunodeficiency virus 1, subtype C-VB59, TZM-bl, 48 h
Procedure, shortened: as §1

Compound	EC50
Cc1cc(N2C(=O)CSC2c2c(Cl)cccc2Cl)no1 (stereo not drawn)	0.35 µg/mL (≈ 1.06 µM)
CC(C)(C)c1cc(N2C(=O)CSC2c2c(Cl)cccc2Cl)no1 (stereo not drawn)	1.8 µg/mL (≈ 4.85 µM)
Cc1nc(N2C(=O)CSC2c2c(Cl)cncc2Cl)ccc1Br (stereo not drawn)	6.5 µg/mL (≈ 15.5 µM)
Cc1cccc(N2C(=O)CSC2c2c(Br)cncc2Br)n1 (stereo not drawn)	2.24 µg/mL (≈ 5.22 µM)
CC(C)(C)c1cc(N2C(=O)CSC2c2c(F)cccc2Cl)no1 (stereo not drawn)	2.5 µg/mL (≈ 7.05 µM)
Cc1cc(C)nc(N2C(=O)CSC2c2c(Cl)cncc2Cl)c1 (stereo not drawn)	1.1 µg/mL (≈ 3.11 µM)

System: not listed separately
Assay: Selectivity index, ratio of CC50 for human TZM-bl cells to EC50 for X4 tropic Human immunodeficiency virus 1 subtype D-UG070
Type: toxicity, cell-based
Conditions: read-out: Ratio CC50/EC50
Procedure, shortened: as §2

Compound	selectivity ratio
Cc1cc(N2C(=O)CSC2c2c(Cl)cccc2Cl)no1 (stereo not drawn)	81
CC(C)(C)c1cc(N2C(=O)CSC2c2c(Cl)cccc2Cl)no1 (stereo not drawn)	27.5
Cc1nc(N2C(=O)CSC2c2c(Cl)cncc2Cl)ccc1Br (stereo not drawn)	7.89
Cc1cccc(N2C(=O)CSC2c2c(Br)cncc2Br)n1 (stereo not drawn)	4.8
CC(C)(C)c1cc(N2C(=O)CSC2c2c(F)cccc2Cl)no1 (stereo not drawn)	24.4
Cc1cc(C)nc(N2C(=O)CSC2c2c(Cl)cncc2Cl)c1 (stereo not drawn)	24.1

System: not listed separately
Assay: Selectivity index, ratio of CC50 for human TZM-bl cells to EC50 for R5 tropic Human immunodeficiency virus 1 subtype C-VB59
Type: toxicity, cell-based
Conditions: read-out: Ratio CC50/EC50
Procedure, shortened: as §2

Compound	selectivity ratio
Cc1cc(N2C(=O)CSC2c2c(Cl)cccc2Cl)no1 (stereo not drawn)	116
CC(C)(C)c1cc(N2C(=O)CSC2c2c(Cl)cccc2Cl)no1 (stereo not drawn)	26.9
Cc1nc(N2C(=O)CSC2c2c(Cl)cncc2Cl)ccc1Br (stereo not drawn)	10.3
Cc1cccc(N2C(=O)CSC2c2c(Br)cncc2Br)n1 (stereo not drawn)	11.9
CC(C)(C)c1cc(N2C(=O)CSC2c2c(F)cccc2Cl)no1 (stereo not drawn)	16.2
Cc1cc(C)nc(N2C(=O)CSC2c2c(Cl)cncc2Cl)c1 (stereo not drawn)	33.9

Target: Human immunodeficiency virus type 1 reverse transcriptase (Human immunodeficiency virus 1) (UniProt Q72547)
Assay: Inhibition of biotin-dNTP labeled HIV-1 reverse transcriptase using ABST as substrate at 100 ug/ml after 1 hr by ELISA
Conditions: not given
Procedure, shortened: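 ELISA-format RT assay. Template/primer, biotin- and DIG-labelled dNTPs and RT enzyme in lysis buffer were incubated 1 h at 37 °C. The product was captured on streptavidin, detected with anti-DIG-peroxidase and ABTS substrate, and absorbance read at 405 nm. Activity is reported as percent inhibition of RT.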

Compound	inhibition
Cc1cc(N2C(=O)CSC2c2c(Br)cncc2Br)nc(C)c1Br (stereo not drawn)	62%
Cc1cc(N2C(=O)CSC2c2c(Cl)cccc2Cl)no1 (stereo not drawn)	75.4%
CC(C)(C)c1cc(N2C(=O)CSC2c2c(Cl)cccc2Cl)no1 (stereo not drawn)	50.4%
CC(C)(C)c1cc(N2C(=O)CSC2c2c(F)cccc2F)no1 (stereo not drawn)	71.5%
Cc1cc(N2C(=O)CSC2c2c(Cl)cncc2Cl)nc(C)c1Br (stereo not drawn)	57.4%
Cc1nc(N2C(=O)CSC2c2c(Cl)cncc2Cl)ccc1Br (stereo not drawn)	76.6%
Cc1cccc(N2C(=O)CSC2c2c(Br)cncc2Br)n1 (stereo not drawn)	77.6%
CC(C)(C)c1cc(N2C(=O)CSC2c2c(F)cccc2Cl)no1 (stereo not drawn)	51.1%
Cc1cc(C)nc(N2C(=O)CSC2c2c(Cl)cncc2Cl)c1 (stereo not drawn)	85.3%

System: Human immunodeficiency virus 1
Assay: Antiviral activity against X4 tropic Human immunodeficiency virus 1 subtype B-3B infected in human TZM-bl cells assessed as inhibition of virus-induced cytopathic effect after 2 days by luciferase assay
Type: functional, organism-based
Conditions: 48 h
Procedure, shortened: as §1

Compound	EC50
Cc1cc(N2C(=O)CSC2c2c(Cl)cccc2Cl)no1 (stereo not drawn)	0.35 µg/mL (≈ 1.06 µM)
CC(C)(C)c1cc(N2C(=O)CSC2c2c(Cl)cccc2Cl)no1 (stereo not drawn)	1.49 µg/mL (≈ 4.01 µM)
CC(C)(C)c1cc(N2C(=O)CSC2c2c(F)cccc2F)no1 (stereo not drawn)	2.97 µg/mL (≈ 8.78 µM)
Cc1cc(N2C(=O)CSC2c2c(Cl)cncc2Cl)nc(C)c1Br (stereo not drawn)	1.5 µg/mL (≈ 3.46 µM)
Cc1nc(N2C(=O)CSC2c2c(Cl)cncc2Cl)ccc1Br (stereo not drawn)	6.18 µg/mL (≈ 14.7 µM)
Cc1cccc(N2C(=O)CSC2c2c(Br)cncc2Br)n1 (stereo not drawn)	2.22 µg/mL (≈ 5.17 µM)
CC(C)(C)c1cc(N2C(=O)CSC2c2c(F)cccc2Cl)no1 (stereo not drawn)	1.95 µg/mL (≈ 5.5 µM)
Cc1cc(C)nc(N2C(=O)CSC2c2c(Cl)cncc2Cl)c1 (stereo not drawn)	0.8 µg/mL (≈ 2.26 µM)

Source: ChEMBL document CHEMBL1914449, “Lead optimization at C-2 and N-3 positions of thiazolidin-4-ones as HIV-1 non-nucleoside reverse transcriptase inhibitors” (Bioorg Med Chem, 2011)
